The values that follow come from ChEMBL document CHEMBL1158344, “Synthesis and antinociceptive activities of some pyrazoline derivatives” (Eur J Med Chem, 2009).

Series [1] has as its system Mus musculus. The experiment in a line: Antinociceptive activity in 5 mg/kg naloxone pretreated Swiss albino mouse assessed as protection against acetic acid-induced writhing at 100 mg/kg, ip administered 30 mins before acetic acid challenge. The class given is functional. An outline of the steps:
(§1)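 Mice, n = 7 per group, received sunflower oil vehicle or compound at 100 mg/kg ip. 30 min later they were given 0.6% acetic acid ip at 10 mL/kg. Abdominal contractions and stretches were counted over 10 min, starting 5 min after the acetic acid. In naloxone groups, naloxone was given 15 min before compound. % protection = [(control mean − treated mean)/control mean] × 100.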
In general terms: In writhing tests, fewer writhes than in controls are read as antinociception.

Series [2] has as its system Mus musculus. Put plainly: Toxicity in Swiss albino mouse assessed as mortality at 100 mg/kg. The class given is organism-based. Further details: dose 100 mg/kg. The conditions noted are these: in vivo.
For series [3], the system named is Mus musculus. Put plainly: Analgesic activity in 5 mg/kg naloxone pretreated Swiss albino mouse assessed as analgesia at 100 mg/kg by hot plate method. The class given is functional. The procedure, abridged: (§2)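 Mice, n = 7 per group, were placed one at a time on a hot plate held at 55 ± 1.0 °C. Latency to forepaw licking or to jumping out of the glass beaker was recorded, with a cut-off of 30 s. Latency was read 30 min after compound at 100 mg/kg or sunflower oil vehicle. In naloxone groups, naloxone 5 mg/kg ip was given 15 min before compound. Results are reported as % analgesia, mean ± SEM.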

Series [4] is filed under the species Mus musculus. The experiment in a line: Neurological deficit effect in Swiss albino mouse assessed as effect on motor coordination by measuring fall latency by Rota rod test. The settings on record: in vivo. An outline of the steps:
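Mice were trained for three consecutive days on a Rota-Rod at 16 rev/min, and only those staying on longer than 180 s were used. Each mouse was tested on the rod 5 min after the hot plate test, and the latency to fall was recorded.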
(In general: Falling from the rotarod earlier than controls is read as motor impairment.)

For series [5], the system named is Mus musculus. The experiment in a line: Analgesic activity in Swiss albino mouse assessed as analgesia at 100 mg/kg by hot plate method. Type of series: functional. The procedure, abridged: as §2
Series [6] concerns Mus musculus. Put plainly: Antinociceptive activity in Swiss albino mouse assessed as protection against acetic acid-induced writhing at 100 mg/kg, ip administered 30 mins before acetic acid challenge. Type of series: functional. The settings on record: route intraperitoneal. The procedure, abridged: as §1
Series [7] concerns Mus musculus. The experiment in a line: Analgesic activity in Swiss albino mouse assessed as analgesia at 10 mg/kg by hot plate method. Type of series: functional. An outline of the steps:
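Mice (n = 7) were dosed with the test compound in sunflower oil vehicle. Thirty minutes later each mouse was placed on a hot plate at 55 ± 1.0 °C. Latency to forepaw licking or jumping out of the glass beaker was recorded, with a 30 s cut-off. Values are mean ± SEM % analgesia.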
In general terms: Thermal pain tests record how soon the animal reacts.

Series [8] concerns Mus musculus. Put plainly: Antinociceptive activity in Swiss albino mouse assessed as protection against acetic acid-induced writhing at 10 mg/kg, ip administered 30 mins before acetic acid challenge. The class given is functional. The settings on record: route intraperitoneal. An outline of the steps: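 Mice (n = 7) were given the compound i.p. in sunflower oil vehicle, then 0.6% acetic acid i.p. (10 mL/kg) 30 min later. Abdominal contractions and stretches were counted for 10 min, starting 5 min after the acid. % protection = [(control mean − treated mean)/control mean] × 100. Values are mean ± SEM.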

Turning to `COc1ccc(C2CC(c3ccccc3)=NN2C(=O)CSc2nc3ccccc3[nH]2)cc1` (stereo not drawn), the Activity is recorded as 22.32% in series [1]; “Non-toxic” in series [2]; -1.34% in series [3]; “Non-toxic” in series [4]; 60.6% in series [5]; 97.21% in series [6].

Turning to `O=C(CSc1nc2ccccc2[nH]1)N1N=C(c2ccccc2)CC1c1ccccc1` (stereo not drawn), the Activity in series [1] is recorded as 12.56%; in series [2], “Non-toxic”; in series [3] it was -1.5%; in series [4], “Non-toxic”; in series [5], 61.9%; in series [6], 85.13%.

Turning to `O=C(CSc1nc2cc(Cl)ccc2o1)N1N=C(c2ccccc2)CC1c1ccccc1` (stereo not drawn), the Activity in series [1] is 7.44%; in series [2], “Non-toxic”; in series [3], -1.32%; in series [4], “Non-toxic”; in series [5] it was 59.7%; in series [6], 57.72%.

In the case of `COc1ccc(C2CC(c3ccccc3)=NN2C(=O)CSc2nc3cc(Cl)ccc3o2)cc1` (stereo not drawn), the Activity is 5.58% in series [1]; “Non-toxic” in series [2]; -2.95% in series [3]; “Non-toxic” in series [4]; 47.7% in series [5]; 43.32% in series [6].

On to `CN1CC[C@]23c4c5ccc(O)c4O[C@H]2[C@@H](O)C=C[C@H]3[C@H]1C5` [MORPHINE], for which the figures for the Activity in series [7] and in series [8] were 92.9% and 87.45%, respectively.

Take `Cc1ccc(C2=NN(C(=O)CSc3nc4ccccc4[nH]3)C(c3ccccc3)C2)cc1C` (stereo not drawn): the Activity in series [1] was 19.07%; in series [2] it was “Non-toxic”; in series [3] it was -0.58%; in series [4] it was “Non-toxic”; in series [5] it was 82.5%; in series [6], 97.67%.

Take `Cc1ccc(C2=NN(C(=O)CSc3nc4cc(Cl)ccc4o3)C(c3ccccc3)C2)cc1C` (stereo not drawn): the Activity in series [1] was 21.39%; in series [2] it was “Non-toxic”; in series [3] it was -0.97%; in series [4], “Non-toxic”; in series [5] it was 72.6%; in series [6] it was 98.14%.
